Hits are enriched below; roughly 4.4% of the tested compounds scored in any of these assays.
GRIN3A LBD mod = binders of NR3A ligand-binding domain, primary screen, biophysical, differential scanning fluorimetry, uHTS | Glutamate receptor ionotropic, NMDA 3A (GRIN3A) ligand-binding domain | NR3A LBD differential scanning fluorimetry, Tm shift; 0% = protein alone, 100% = glycine-bound protein | Tm shift relative to glycine control, % at 25 µM | 340,000 compounds, 2.5% hits | AID 1259313, 2017;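 active = melting temperature shift of at least 10% of the positive control shift, at one fixed dose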
EBI2 block = EBI2 receptor antagonists, beta-arrestin recruitment, primary screen, cell-based, luminescence, 7a,25-OHC stimulation, uHTS | G-protein coupled receptor 183 (Homo sapiens), P32249 | 7a,25-OHC stimulated | inhibition, % at 5 µM | 360,000 compounds, 0.81% hits | AID 651636, 2012; in the data active = inhibition above about 38%;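 note: enzyme fragment complementation signal reports receptor beta-arrestin coupling in cells; 0% = agonist plus DMSO wells and 100% = wells without agonist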
Target sequence (P32249 whole entry, looked up, the tested form may be a part): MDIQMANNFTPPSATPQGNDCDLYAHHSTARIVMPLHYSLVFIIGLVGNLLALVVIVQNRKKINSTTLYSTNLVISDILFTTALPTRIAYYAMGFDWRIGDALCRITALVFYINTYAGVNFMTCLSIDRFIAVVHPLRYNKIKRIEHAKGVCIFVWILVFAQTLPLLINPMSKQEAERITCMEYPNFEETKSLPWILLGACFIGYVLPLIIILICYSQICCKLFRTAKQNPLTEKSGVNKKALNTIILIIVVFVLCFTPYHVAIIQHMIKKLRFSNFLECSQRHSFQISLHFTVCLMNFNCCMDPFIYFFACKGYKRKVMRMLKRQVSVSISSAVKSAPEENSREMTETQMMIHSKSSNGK
SENP1 inh = human SENP1 catalytic domain inhibitors, primary screen, biochemical, FRET, uHTS. recombinant SENP1 catalytic domain, CyPet-SUMO1-YPet FRET cleavage. inhibition, % at 10 µM. 360,000 compounds, 0.21% hits;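 active = inhibition at least 30% at 10 µM, raw YFP signal under a set limit, fluorescence ratio 0.5 to 1.5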;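 note: 0% = enzyme with DMSO and 100% = no enzyme wells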
Target sequence (Q9P0U3 419-644 limits assumed): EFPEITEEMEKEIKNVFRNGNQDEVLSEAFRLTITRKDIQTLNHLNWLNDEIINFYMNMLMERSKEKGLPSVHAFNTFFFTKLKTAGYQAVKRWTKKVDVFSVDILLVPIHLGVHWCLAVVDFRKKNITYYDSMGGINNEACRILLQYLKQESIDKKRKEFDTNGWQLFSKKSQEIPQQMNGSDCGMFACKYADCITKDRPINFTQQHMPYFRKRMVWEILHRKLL
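Test system: human SENP1 catalytic domain; medium: Tris pH 8 buffer plus EDTA, NaCl, BME, BSA, NP40, catalase; incubation: 50 min reaction at room temperature; technique: FRET, CFP and YFP emission; controls: no-enzyme low control and enzyme-plus-DMSO high control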
MPTP block = mitochondrial permeability transition pore inhibitors, primary screen, biochemical, isolated mouse mitochondria, absorbance; Ca2+ swelling absorbance, 30 min; inhibition, % at 10 µM; 360,000 compounds, 1.4% hits; AID 602449, 2012;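 active = inhibition of 50% or more, scaled per plate between neutral and stimulator controls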;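 note: 0% = DMSO wells given calcium and 100% = 1 mM EGTA wells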
* hit, by the source's call; x = no result shown.

SMILES	GRIN3A LBD mod	EBI2 block	SENP1 inh	MPTP block
COc1cc(/C=N/NC(N)=S)ccc1OC(=O)c1ccc(C)cc1	26*	16	3	0
CNS(=O)(=O)c1cccc(C(=O)OCC(=O)N2c3ccccc3CC2C)c1 (stereo unspecified)	14*	0	3	-2
CC(Nc1cccc2ccccc12)C(=O)N/N=C/c1ccc([N+](=O)[O-])cc1 (stereo unspecified)	22*	3	3	14
O=C(/C=C/c1ccc(Cl)c([N+](=O)[O-])c1)Nc1cccc(NC(=O)c2ccco2)c1	11*	-23	-2	12
O=C(COC(=O)c1c[nH]c2ccccc12)Nc1ccc([N+](=O)[O-])cc1	2	3	2	-2
CC1=NNC(=O)/C1=C\c1cn(-c2ccccc2)nc1-c1cccs1	1	68*	2	-1
Cc1ccc2[nH]c(=O)c(CN(CC3CCCO3)C(=S)NCc3ccco3)cc2c1 (stereo unspecified)	13*	7	-3	4
COc1cc2c(cc1OC)C(C)N(C(=O)c1cc(C)on1)CC2 (stereo unspecified)	13*	-5	1	-1
Cc1ccc(NC(=O)CSc2nnc(NC(=O)c3ccco3)s2)cc1	13*	-2	1	-1
C=CCON/C(CCC)=C1\C(=O)C(C(=O)OC)C(C)(C)CC1=NC (stereo unspecified)	-2	3	1	1
O=C(CN1C2=NCCN2c2ccccc21)c1ccc(Br)s1	5	2	0	-1
CNc1c(NS(=O)(=O)c2ccc(CC(C)C)cc2)c(=O)oc2ccccc12	-3	6	0	0
O=C(N/N=C/c1ccc(O)cc1O)c1ccc(NC(=O)C2CCCCC2)cc1	23*	2	-115	-2
Cn1c(=O)c2c(ncn2CC(=O)OCCCC(=O)c2ccc(Br)cc2)n(C)c1=O	18*	-5	-1	33
Cc1cc(C2N=C(N)Nc3nc4ccccc4n32)c(C)n1-c1ccccc1Cl (stereo unspecified)	12*	-15	-1	9
CC(C)(C)NC(=O)CC1C[C@H](C(=O)N2CCOCC2)[C@@]2(C)c3[nH]c4ccccc4c3CCN2C1=O (stereo partly specified)	-2	-15	0	1
Cc1ccc(C(C(=O)NC(C)(C)C)N(Cc2ccco2)C(=O)Cn2nnc(-c3cccs3)n2)cc1 (stereo unspecified)	12*	-2	-1	2
CN(Cc1c(F)cccc1Cl)C(=O)c1cc2ccccc2o1	1	13	2	-1
CN1CCN(NC(=O)COc2cccc(C(F)(F)F)c2)CC1	13*	-13	5	0
O=C(CSc1nc(O)c(Cc2ccccc2)c(=O)n1-c1ccccc1)N1CCOCC1	1	5	1	-1
Cc1ccc(C(=O)Nc2ccc(C)c(S(=O)(=O)Nc3ccccc3Cl)c2)s1	11*	4	-1	11
Cc1ccc(-c2c(C(=O)O)c(C(=O)O)c3n2CSC3)cc1	0	-5	3	0
Nn1c(SCC(=O)Nc2ccc3c(c2)OCO3)nnc1-c1ccccc1	2	-9	1	0
COc1ccc(C)cc1N(C(=O)c1snc(C(N)=O)c1N)C(C(=O)NC1CCCC1)c1ccc(F)cc1 (stereo unspecified)	3	12	-32	2
CCC(=O)Nc1ccc(NC(=O)c2oc3ccccc3c2C)cc1	29*	4	1	0
SMILES	GRIN3A LBD mod	EBI2 block	SENP1 inh	MPTP block
COc1ccccc1C(=O)N/N=C/c1c[nH]c2ccccc12	14*	5	-2	0
CC(C)OC(=O)CCCN1C(=O)c2ccc(N)cc2C1=O	-2	-6	10	0
C=CCn1c(SCC(=O)Nc2ccc(-c3nc4ccc(C)cc4s3)cc2)nnc1-c1ccccc1	-13	-79	-25	3
Cc1cc(NC(=O)CCC(=O)N(Cc2ccccc2)C2(C(=O)NC3CCCCC3)CCCC2)no1	-3	2	-1	1
CC(C)C(c1nnnn1Cc1ccc2c(c1)OCO2)N1CCN(c2ccccc2)CC1 (stereo unspecified)	13*	11	4	0
CSc1nc(-c2ccccc2)c(C#N)c(=O)[nH]1	0	13	3	4
O=C(Nc1csnn1)c1csnn1	15*	-3	1	-1
CCOC(=O)c1sc(Nc2nc3c(F)cccc3s2)cc1C	29*	19	-29	44
COC(=O)c1ccccc1NC(=O)C1CCCN(S(=O)(=O)c2ccc(OC)cc2)C1 (stereo unspecified)	0	-5	1	0
CCOc1ncccc1C(=O)OCC(=O)NC1CCCCC1	2	3	-1	-1
O=C(COC(=O)c1ccc(O)cc1O)Nc1ccc2ccccc2c1	14*	13	1	0
COc1ccc(NC(=O)c2ccc(NC(=O)COC(=O)CC(NC(=O)c3ccccc3Cl)c3ccccc3)cc2)cc1 (stereo unspecified)	8	42	1	0
CCc1ccc(-c2cc(C(=O)NN3CCOCC3)c3ccccc3n2)cc1	11*	2	2	-6
O=C(CCC(=O)OCc1ccc([N+](=O)[O-])cc1Cl)Nc1ccccc1	2	-11	-2	-1
CCCCC1CC(CSC(=N)N)OC1=O (stereo unspecified)	1	3	2	0
COC(=O)c1ccccc1NC(=O)COC(=O)/C=C/c1cccs1	11*	-6	-1	-2
O=C(NCCCn1ccnc1)/C(=C\c1ccccc1Cl)NC(=O)c1ccccc1	1	-4	-1	0
NC(N)=N/N=C/c1ccccc1	-13	-3	2	0
O=C(NN1CCOCC1)c1cccc(COc2cccc(Br)c2)c1	-2	-1	1	-1
COc1ccccc1C(=O)NNC1=C(C(=O)C(F)(F)F)CCC1	-4	9	3	6
Cc1nc2ccn(Cc3ccccc3)c(=O)c2cc1C(=O)N1CCN(c2ccccc2)CC1	-1	8	-9	0
O=C(/C=C/c1ccco1)Nc1ccc2nn(-c3ccccc3)nc2c1	14*	6	-21	5
COc1ccc(NC(=O)Nc2cccc3c2O[C@H](CN(C)S(=O)(=O)c2cn(C)cn2)[C@@H](C)CN([C@H](C)CO)C3=O)cc1	16*	4	0	0
CCOC(=O)c1ccc(N2C(=O)c3n[nH]c(-c4ccco4)c3C2c2ccc([N+](=O)[O-])cc2)cc1 (stereo unspecified)	27*	25	0	0
COc1ccc(C(=O)N/N=C/c2ccc(OC)c(COc3ccc(F)cc3)c2)cc1	6	21	1	-1
Cc1ccccc1OCc1nc(-c2ccc(Br)o2)no1	16*	-1	1	1
O=C(COC(=O)/C=C/c1ccccc1Cl)NC1CC1	x	-11	1	-1
O=C(CSc1nc2ccccc2n1S(=O)(=O)c1ccccc1)N1CCCCC1	14*	1	1	3

Screens: PubChem, Sanford-Burnham Center for Chemical Genomics
